In ChEMBL document CHEMBL2146414, “Lignan derivatives from Krameria lappacea roots inhibit acute inflammation in vivo and pro-inflammatory mediators in vitro” (J Nat Prod, 2011):
Calls of active or inactive are those of the source. The rule behind the calls is not given here.

Experiments:
Mus musculus [1] = assay: Antiinflammatory activity in CD1 mouse ear dermatitis model assessed as reduction in AUC of global leukocyte infiltration-based myeloperoxidase activity at 0.04 umol administered topically per cm'2 of ear measured 3 to 48 hrs post dermatitis induction relative to untreated control; format: functional
Summary of the method: (§1)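 Same croton oil ear model in CD-1 mice. The ear punch is homogenized in 0.1 M acetate pH 4.2 with 0.1% HTAB and centrifuged 15000g for 5 min. Supernatant myeloperoxidase is assayed with 2.83 mM TMB plus 0.7 mM H2O2 for 5 min at 25 °C, stopped with acetic acid, A620, duplicates.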

Mus musculus [2] = assay: Antiinflammatory activity in CD1 mouse ear dermatitis model assessed as inhibition of Croton oil-induced ear edema administered topically per cm'2 of ear measured after induction of dermatitis relative to untreated control; format: functional
Mus musculus [3] = assay: Antiinflammatory activity in CD1 mouse ear dermatitis model assessed as inhibition of Croton oil-induced ear edema at 0.04 umol administered topically per cm'2 of ear measured 6 hrs after induction of dermatitis relative to untreated control; format: functional
Summary of the method: (§2)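 Male CD-1 mice (28–32 g), anesthetized with ketamine 145 mg/kg i.p.; right ear (about 1 cm2) given 80 μg croton oil in 15 μL acetone, with test substance co-applied in acetone; left ear left untreated. Controls received irritant only. 6 mm punches taken from both ears; edema = weight difference treated minus untreated; % inhibition vs controls. ID50 by graphic interpolation of log dose–effect curves; ANOVA with Dunnett's test.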

Mus musculus [4] = assay: Antiinflammatory effect in CD1 mouse ear dermatitis model assessed as reduction in vascular changes at 0.04 umol administered topically per cm'2 of ear measured after 6 hrs post dermatitis induction relative to control; format: functional, organism-based
Summary of the method: (§3)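 Male CD-1 mice (28–32 g) anesthetized with ketamine 145 mg/kg ip; right ear (about 1 cm2) given 80 μg croton oil in 15 μL acetone with test substance co-applied in acetone; controls irritant only; left ear untreated. Ears fixed in 10% formalin, paraffin-embedded, 10 μm sections stained hematoxylin-eosin or Giemsa, examined by light microscopy at set times after induction.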

Mus musculus [5] = assay: Antiinflammatory activity in CD1 mouse ear dermatitis model assessed as inhibition of Croton oil-induced ear edema at 0.01 umol administered topically per cm'2 of ear measured after induction of dermatitis relative to untreated control; format: functional; summary of the method: as §2
Mus musculus [6] = assay: Antiinflammatory activity in CD1 mouse ear dermatitis model assessed as inhibition of Croton oil-induced ear edema at 0.04 umol administered topically per cm'2 of ear measured 12 hrs after induction of dermatitis relative to untreated control; format: functional; summary of the method: as §2
Mus musculus [7] = assay: Antiinflammatory activity in CD1 mouse ear dermatitis model assessed as reduction in AUC of Croton oil-induced ear edema response at 0.04 umol administered topically per cm'2 of ear measured 48 hrs after induction of dermatitis relative to untreated control; format: functional
Summary of the method: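 Croton oil dermatitis on the right ear of anesthetized male CD-1 mice, with compound co-applied topically in acetone. Ear punch weight difference (treated minus untreated ear) measured at several times up to 48 h.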

Mus musculus [8] = assay: Antiinflammatory activity in CD1 mouse ear dermatitis model assessed as reduction in leukocyte infiltration-based myeloperoxidase activity at 0.04 umol administered topically per cm'2 of ear measured 3 to 48 hrs post dermatitis induction relative to untreated control; format: functional; summary of the method: as §1
Mus musculus [9] = assay: Antiinflammatory activity in CD1 mouse ear dermatitis model assessed as inhibition of Croton oil-induced ear edema at 0.03 umol administered topically per cm'2 of ear measured after induction of dermatitis relative to untreated control; format: functional; summary of the method: as §2
Mus musculus [10] = assay: Antiinflammatory activity in CD1 mouse ear dermatitis model assessed as inhibition of Croton oil-induced ear edema at 0.10 umol administered topically per cm'2 of ear measured after induction of dermatitis relative to untreated control; format: functional; summary of the method: as §2
Mus musculus [11] = assay: Antiinflammatory effect in CD1 mouse ear dermatitis model assessed as reduction in cellular changes at 0.04 umol administered topically per cm'2 of ear measured after 6 hrs post dermatitis induction relative to control; format: functional, organism-based; summary of the method: as §3
Mus musculus [12] = assay: Antiinflammatory activity in CD1 mouse ear dermatitis model assessed as inhibition of Croton oil-induced ear edema at 0.30 umol administered topically per cm'2 of ear measured after induction of dermatitis relative to untreated control; format: functional; summary of the method: as §2
Mus musculus [13] = assay: Antiinflammatory effect in CD1 mouse ear dermatitis model assessed as reduction in cellular changes at 0.4 umol administered topically per cm'2 of ear measured after 6 hrs post dermatitis induction relative to control; format: functional, organism-based; summary of the method: as §3
Mus musculus [14] = assay: Antiinflammatory effect in CD1 mouse ear dermatitis model assessed as dermal swelling at 0.4 umol administered topically per cm'2 of ear after 9 hrs of post dermatitis induction relative to control; format: functional, organism-based; summary of the method: as §3
Mus musculus [15] = assay: Antiinflammatory effect in CD1 mouse ear dermatitis model assessed as reduction in leukocyte infiltration-based myeloperoxidase at 0.4 umol administered topically per cm'2 of ear measured after 6 hrs post dermatitis induction relative to control; format: functional, organism-based
Summary of the method: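 CD-1 mice, croton oil 80 μg in acetone on right ear with topical test substance; ear punch (6 mm) homogenized in 0.1 M sodium acetate pH 4.2 with 0.1% HTAB, centrifuged 15000g 5 min; supernatant myeloperoxidase measured with TMB (2.83 mM) and 0.7 mM H2O2, 5 min at 25 °C, stopped with acetic acid, A620; duplicates; units = nM TMB oxidized/min.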

Mus musculus [16] = assay: Antiinflammatory activity in CD1 mouse ear dermatitis model assessed as inhibition of Croton oil-induced ear edema at 0.4 umol administered topically per cm'2 of ear measured 48 hrs after induction of dermatitis relative to untreated control
Mus musculus [17] = assay: Antiinflammatory activity in CD1 mouse ear dermatitis model assessed as inhibition of Croton oil-induced ear edema at 1 umol administered topically per cm'2 of ear measured after induction of dermatitis relative to untreated control; format: functional; summary of the method: as §2
Mus musculus [18] = assay: Antiinflammatory effect in CD1 mouse ear dermatitis model assessed as reduction in mast cell degranulation at 0.4 umol administered topically per cm'2 of ear measured after 6 hrs post dermatitis induction relative to control; format: functional, organism-based; summary of the method: as §3
Mus musculus [19] = assay: Antiinflammatory effect in CD1 mouse ear dermatitis model assessed as reduction in vascular changes at 0.4 umol administered topically per cm'2 of ear measured after 6 hrs post dermatitis induction relative to control; format: functional, organism-based; summary of the method: as §3
Mus musculus [20] = assay: Antiinflammatory effect in CD1 mouse ear dermatitis model assessed as preservance of mast cell degranulation at 0.4 umol administered topically per cm'2 of ear measured after 6 hrs post dermatitis induction relative to control; format: functional, organism-based; summary of the method: as §3
[21] = Inhibition of NFkappaB activity transfected in HEK293 cells pretreated for 1 hr before 6 hrs of LPS challenge by luciferase reporter gene assay; conditions: Homo sapiens
[22] = tested on: Radical scavenging activity; assay: Antioxidant activity assessed as DPPH free radical scavenging activity after 30 mins by spectrophotometry; format: functional; conditions: read-out: IC50

## C[C@]12CCC(=O)C=C1CC[C@@H]1[C@@H]2[C@@H](O)C[C@@]2(C)[C@H]1CC[C@]2(O)C(=O)CO [HYDROCORTISONE]
Mus musculus [1]
  inhibition (INH): 51%
Mus musculus [2]
  ID50: 0.03 umol/cm2
Mus musculus [3]
  inhibition (INH): 79%
Mus musculus [4]
  inhibition: Active
Mus musculus [5]
  inhibition (INH): 29%
Mus musculus [6]
  inhibition (INH): 60%
Mus musculus [7]
  inhibition (INH): 69%
Mus musculus [8]
  inhibition (INH): 35%
Mus musculus [9]
  inhibition (INH): 55%
Mus musculus [10]
  inhibition (INH): 77%
Mus musculus [11]
  inhibition: Active

## COc1ccc2c(c1)c(CC(=O)O)c(C)n2C(=O)c1ccc(Cl)cc1 [INDOMETHACIN]
Mus musculus [12]
  inhibition (INH): 51%
Mus musculus [2]
  ID50: 0.29 umol/cm2
Mus musculus [13]
  inhibition: Active
Mus musculus [14]
  inhibition: inactive
Mus musculus [15]
  inhibition: Active
Mus musculus [16]
  inhibition: inactive
Mus musculus [17]
  inhibition (INH): 80%
Mus musculus [18]
  inhibition: Active
Mus musculus [19]
  inhibition: Active
Mus musculus [10]
  inhibition (INH): 25%
Mus musculus [20]
  inhibition: Active

## C=C1C(=O)O[C@@H]2[C@H]3O[C@]3(C)CC/C=C(\C)CC[C@@H]12
[21]
  IC50: 1.4 µM

## O=C1O[C@H]([C@@H](O)CO)C(O)=C1O [ASCORBIC ACID]
[22]
  IC50: 24.2 µM
